Key:
[1] = Partition coefficient (logP); assay type: physicochemical; conditions: octanol/water
Summary of the method: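 Shake partitioning between octanol and distilled water gave log P. For carboxylate substituents, log P was taken in 0.1 N NaOH, with Na+ as counterion.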

L1210 [2] = assay: Tested for 3 log kill of leukemia cells; assay type: functional, Mus musculus
Summary of the method: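 L-1210 leukemia cells (10^4) were inoculated intracerebrally into BDF2 mice, and drug was given intraperitoneally. The end point was the dose giving 3 log kill, expressed as log 1/C. The value comes from one or more individual experiments.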

L1210 [3] = assay: Toxicity against L-1210 leukemia cells in mice after intraperitoneal administration, activity is expressed as LD10; set-up: LD10: unit not given here; conditions: mouse, in vivo, ip

Compound | logP ([1]; read-out: logP) | log(1/C) (L1210 [2]) | log(1/LD10) (L1210 [3]) | logP [1] | LD10 (L1210 [3])
C[C@H]1S(=O)(=O)C[C@@H](NC(=O)N(CCCl)N=O)CS1(=O)=O | -0.53 | 1.89 | 1.04 |  | 
CC(=O)OCC1CCC(NC(=O)N(CCF)N=O)CC1 (centres undefined) | 1.77 | 0.984 | 0.705 |  | 
O=NN(CCF)C(=O)NC1CCCCCCCCCCC1 | 5.22 |  | 0.496 |  | 
O=NN(CCF)C(=O)N[C@H]1CC[C@H](C(=O)O)CC1 |  | 1.21 |  | 1.1 | 
O=NN(CCCl)C(=O)NC1CCCCC1 [LOMUSTINE] |  | 1.25 | 0.613 |  | 
CN(C)C(=O)c1ccc(NC(=O)N(CCCl)N=O)cc1 | 1.07 | 1.87 |  |  | 1.27
O=NN(CCCl)C(=O)NC1CCSCC1 | 2.07 | 2.1 | 1.25 |  | 
O=NN(CCF)C(=O)NCCF | 0.38 | 1.6 | 1.37 |  | 
O=NN(CCF)C(=O)NC1CCC(NC(=O)N(CCCl)N=O)CC1 (centres undefined) | 2.41 | 1.37 | 0.595 |  | 
NC(=O)N(CCCl)N=O | 0.57 | 1.05 | 1.43 |  | 
CC1(NC(=O)N(CCCl)N=O)CCCC1 | 2.7 | 0.576 | -0.03 |  | 
O=NN(CCCl)C(=O)N[C@@H]1CCCC[C@@H]1Cl | 2.73 | 0.951 | 0.446 |  | 
CC(=O)OC1OC(C)C(OC(C)=O)C(OC(C)=O)C1NC(=O)N(CCCl)N=O (centres undefined) | 1.32 | 1.93 | 1.21 |  | 
O=NN(CCCl)C(=O)NCCCl [CARMUSTINE] |  | 1.59 | 0.718 |  | 
O=NN(CCCl)C(=O)NC1CCC(Br)CC1 (centres undefined) | 2.67 | 1.24 | 0.571 |  | 
O=NN(CCCl)C(=O)NC1CS(=O)(=O)CS(=O)(=O)C1 | -0.9 | 1.9 | 0.842 |  | 
O=NN(CCF)C(=O)NC1CCSCC1 | 1.43 | 1.69 | 0.827 |  | 
CCOC(=O)C1CCCC(NC(=O)N(CCCl)N=O)C1 (centres undefined) | 2.2 | 1.41 | 0.786 |  | 
O=NN(CCF)C(=O)NC1CCSc2ccccc21 (centres undefined) | 2.33 | 1.31 | 0.896 |  | 
O=NN(CCCl)C(=O)NC1C=CCCC1 (centres undefined) | 2.45 | 1.16 | 0.848 |  | 

Compound | logP ([1]; read-out: logP) | log(1/C) (L1210 [2]) | log(1/LD10) (L1210 [3]) | logP [1] | LD10 (L1210 [3])
O=NN(CCCl)C(=O)N[C@@H]1CCCC[C@@H]1O | 1.75 | 1.32 | 0.698 |  | 
COC(=O)[C@H]1CC[C@@H](NC(=O)N(CCCl)N=O)CC1 | 1.89 | 1.51 | 0.733 |  | 
CCC1CCC(NC(=O)N(CCF)N=O)CC1 (centres undefined) | 3.26 | 0.736 | 0.515 |  | 
O=NN(CCCl)C(=O)N[C@H]1CC[C@H](CC(=O)O)CC1 | 2.16 | 1.65 | 0.863 |  | 
CC1SCC(NC(=O)N(CCCl)N=O)CS1 (centres undefined) | 2.49 | 1.61 | 1 |  | 
O=NN(CCCl)C(=O)N[C@H]1C(O)O[C@H](CO)[C@@H](O)[C@@H]1O (stereo in doubt; 75) [CHLOROZOTOCIN] |  | 1.76 | 1.03 | -1.02 | 
C[C@H]1S(=O)(=O)C[C@H](NC(=O)N(CCCl)N=O)CS1(=O)=O | -0.53 | 1.89 | 0.801 |  | 
O=NN(CCCl)C(=O)NC1CC2CCC1C2 (centres undefined) | 2.98 | 1.21 | 0.591 |  | 
CC(=O)O[C@@H]1[C@@H](OC(C)=O)[C@H](OC(C)=O)CO[C@H]1NC(=O)N(CCCl)N=O | 0.82 | 1.91 | 1.25 |  | 
O=NN(CCCl)C(=O)NC1CCCCC1NC(=O)N(CCCl)N=O (centres undefined) | 3.57 | 1.5 | 0.423 |  | 
O=NN(CCCl)C(=O)NCCF | 0.95 | 0.673 | 0.49 |  | 
CC(C)(C)C1CCCC(NC(=O)N(CCCl)N=O)C1 (centres undefined) | 4.6 | 0.763 | 0.239 |  | 
CC(=O)OCC1OC(NC(=O)N(CCCl)N=O)C(OC(C)=O)C(OC(C)=O)C1OC(C)=O (centres undefined) | 1.04 |  | 1.41 |  | 
O=NN(CCCl)C(=O)NC12CC3CC(CC(C3)C1)C2 | 3.62 | 1.16 | 0.664 |  | 
O=NN(CCCl)C(=O)NC1CSCSC1 | 2.08 | 1.81 | 1.07 |  | 
COC(=O)[C@H]1CC[C@H](NC(=O)N(CCCl)N=O)CC1 | 1.89 |  | 1.05 |  | 
CC(=O)OC1CCC(NC(=O)N(CCF)N=O)CC1 (centres undefined) | 1.33 | 1.4 | 0.884 |  | 
O=NN(CCF)C(=O)NC1CC2CCC1C2 (centres undefined) | 2.4 | 1.25 | 0.547 |  | 
O=NN(CCCl)C(=O)NC1CCC(NC(=O)N(CCCl)N=O)CC1 (centres undefined) | 3.57 |  | 0.66 |  | 
O=NN(CCCl)C(=O)N[C@H]1CC[C@@H](O)CC1 |  | 1.36 | 0.735 |  | 

Compound | logP ([1]; read-out: logP) | log(1/C) (L1210 [2]) | log(1/LD10) (L1210 [3]) | logP [1] | LD10 (L1210 [3])
CO[C@H]1CC[C@H](NC(=O)N(CCCl)N=O)CC1 | 2.09 | 1.44 | 0.841 |  | 
O=NN(CCCl)C(=O)N[C@@H]1CCCC[C@H]1O | 1.34 | 1.82 | 1.1 |  | 
CCOC(=O)C1(NC(=O)N(CCCl)N=O)CCCCC1 | 3.45 | 0.582 | -0.214 |  | 
COC1OC(COC(C)=O)C(OC(C)=O)C(NC(=O)N(CCCl)N=O)C1OC(C)=O (centres undefined) | 0.67 |  | 1.06 |  | 
CC(=O)OC1CCC(NC(=O)N(CCCl)N=O)CC1 (centres undefined) | 1.66 | 1.55 | 0.813 |  | 
CC(=O)O[C@H]1CCCC[C@H]1NC(=O)N(CCCl)N=O | 1.96 | 1.24 | 0.776 |  | 
O=NN(CCCl)C(=O)N[C@H]1CC[C@@H](C(=O)O)CC1 | 1.68 | 1.63 | 1.03 |  | 
Cc1cccc(C)c1NC(=O)N(CCCl)N=O | 2.57 | 1.29 | 0.864 |  | 
O=NN(CCCl)C(=O)N[C@H]1CCCC[C@@H]1Cl |  | 1.34 | 0.672 |  | 
O=NN(CCCl)C(=O)N[C@@H]1CCC[C@@H](O)C1 | 1 | 1.44 | 0.795 |  | 
O=NN(CCCl)C(=O)NC1C(O)CCCC1O (centres undefined) | 0.16 |  | 1.17 |  | 
O=NN(CCCl)C(=O)N[C@H]1C(O)O[C@H](CO)[C@@H](O)[C@@H]1O (stereo in doubt; 103) [CHLOROZOTOCIN] |  | 1.46 | 0.928 | -0.66 | 
CCOC(=O)C1CCC(NC(=O)N(CCCl)N=O)CC1 (centres undefined) | 2.2 | 1.51 | 0.967 |  | 
CCOC(=O)C1(NC(=O)N(CCCl)N=O)CCCC1 | 2.88 | 0.562 | 0.072 |  | 
CC1CC(O)C(NC(=O)N(CCCl)N=O)C(O)C1 (centres undefined) | 0.69 |  | 1.12 |  | 
O=NN(CCF)C(=O)NC1CCS(=O)(=O)CC1 | -0.39 | 1.92 | 0.922 |  | 
O=NN(CCCl)C(=O)NC1CCC(=O)NC1=O (centres undefined) |  | 1.8 | 1.16 |  | 
C[C@H]1CC[C@H](NC(=O)N(CCCl)N=O)CC1 |  | 1.55 | 0.771 |  | 
C[C@H]1CC[C@@H](NC(=O)N(CCCl)N=O)CC1 | 3.3 |  | 0.435 |  | 
CC(=O)OCC1OCC(NC(=O)N(CCCl)N=O)C(OC(C)=O)C1OC(C)=O (centres undefined) | 1.87 | 1.79 |  |  | 

Source: ChEMBL document CHEMBL1121539, “Antitumor structure-activity relations. Nitrosoureas vs. L-1210 leukemia” (J Med Chem, 1980)
